Data as given in publication PMC11626171 (Proceedings of the National Academy of Sciences of the …, 2024).

How the values were obtained:
people with ASD = settings: multisite clinical trial; cited from earlier work
[1] = Pharmacokinetics of nebulized AVP: cisternal CSF AVP levels; format: in vivo, rhesus macaques (Macaca mulatta); settings: N = 4, ELISA
Procedure, shortened: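 Same blinded nebulization at 0900. Sedation with dexmedetomidine (0.015 to 0.075 mg/kg) plus ketamine (5 to 30 mg/kg) at 20 min. Paired cisternal CSF and femoral venous blood sampled at two timepoints per session (30/90 or 60/120 min). Blood-contaminated CSF excluded. Unextracted CSF run by enzyme immunoassay in duplicate. Values given as ratio to matched placebo timepoint, log-transformed, REML mixed model.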

[2] = system: low-social male rhesus monkeys; format: in vivo, rhesus macaques (Macaca mulatta); settings: N = 8
Procedure, shortened: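 Low-social males habituated and given refresher mask training; next day nebulized at 0900 with 0, 25 or 50 IU per 1 mL (diluent placebo), order by modified Latin square, one-week washout. From 30 min post-dose, viewed on a monitor 61 cm from the cage videos of an unfamiliar adult male showing affiliative or aggressive behavior, interspersed with neutral nonsocial bouts, with a unique stimulus set per dose.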

[3] = system: low-social male rhesus monkeys; experiment: Object recognition memory, visual paired comparison task; format: in vivo, rhesus macaques (Macaca mulatta); settings: nebulized AVP (25 and 50 IU pooled) vs placebo, within-subjects, N = 8, testing began 30 min after nebulization
Procedure, shortened: (§1)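 Young adult males trained to breathe via mask-attached nebulizer until 2 min 40 s cumulative breathing. Dosed 0, 25 or 50 IU AVP per 1 mL in 0.4% 4-chlorobutanol/0.9% NaCl vehicle (vehicle as placebo), modified Latin square order, blinded, ≥1-week washout, 0900 dosing. Unique stimulus sets per dose on monitor. Looks +1 each; ln(novel/familiar) analysed by repeated-measures REML mixed model.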

children with ASD = settings: 4-wk intranasal AVP treatment, pilot clinical trial; cited from earlier work
[4] = system: low-social male rhesus monkeys; experiment: Face recognition memory, visual paired comparison task; format: in vivo, rhesus macaques (Macaca mulatta)
Procedure, shortened: as §1

[5] = Pharmacokinetics of nebulized AVP: plasma AVP levels; format: in vivo, rhesus macaques (Macaca mulatta); settings: N = 4, ELISA
Procedure, shortened: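 Nebulized through a face mask for 2 min 40 s of cumulative breathing at 0900 (0, 25 or 50 IU per 1 mL; diluent vehicle as placebo). Sedated with dexmedetomidine/ketamine 20 min later. Femoral blood sampled at two of 30/60/90/120 min, on EDTA, spun 1600×g 4 °C 15 min. Plasma extracted, nitrogen-dried, reconstituted, enzyme immunoassay in duplicate, expressed as ratio to the matched placebo timepoint. Washout ≥1 week.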

[6] = nebulized 25 or 50 IU AVP, 30, 60, 90, 120 min postnebulization
[7] = nebulized AVP (25 and 50 IU pooled) vs placebo, within-subjects

cisternal CSF AVP levels following AVP nebulization relative to placebo, time course [1, 6]	aggressive responses to conspecific aggressive or affiliative overtures [2, 7]	plasma AVP levels following AVP nebulization relative to placebo, time course [5, 6]	Molecule	core behavioral symptoms in people with ASD (people with ASD)	CSF AVP level effect, 50 IU vs 25 IU dose ([1]; nebulized AVP)	affiliative response rate to conspecific aggressive cues [2, 7]	affiliative responses to conspecific affiliative communication cues [2, 7]	affiliative response findings, 25 IU vs 50 IU AVP dose ([2]; nebulized AVP)	aggressive response findings, 25 IU vs 50 IU AVP dose ([2]; nebulized AVP)	object recognition memory (ratio of looks to novel versus familiar objects) [3]	social abilities in children with ASD (children with ASD)	face recognition memory (ratio of looks to novel versus familiar faces) ([4]; nebulized AVP (25 and 50 IU pooled) vs placebo, within-subjects, N = 8, testing began 30 min after nebulization)	recognition memory findings, 25 IU vs 50 IU AVP dose ([4]; nebulized AVP, faces and objects, N = 8)	plasma AVP level effect, 50 IU vs 25 IU dose ([5]; nebulized AVP)
–	–	–	CN1Cc2cc(Cl)ccc2-n2c(nnc2[C@H]2CC[C@H](Oc3ccccn3)CC2)C1 [balovaptan]	neither balovaptan [an AVPR1A antagonist ([49])], nor OXT ([50]), improve core behavioral symptoms	–	–	–	–	–	–	–	–	–	–
progressive linear increase	did not increase	quadratic rise and fall	NC(=O)CC[C@@H]1NC(=O)[C@H](Cc2ccccc2)NC(=O)[C@H](Cc2ccc(O)cc2)NC(=O)[C@@H](N)CSSC[C@@H](C(=O)N2CCC[C@H]2C(=O)N[C@@H](CCCN=C(N)N)C(=O)NCC(N)=O)NC(=O)[C@H](CC(N)=O)NC1=O [AVP, [ARG8]-vasopressin]	–	consistently stronger in the 50 IU AVP dose compared to the 25 IU AVP dose	no treatment-related difference	reciprocated affiliative communication cues with species-typical affiliative responses	did not differ between the 25 and 50 IU AVP doses	did not differ between the 25 and 50 IU AVP doses	did not differ between treatment conditions	improves empathic accuracy, facial emotion recognition, and social abilities	rescued	did not differ between the 25 and 50 IU AVP doses	consistently stronger in the 50 IU AVP dose compared to the 25 IU dose
–	–	–	oxytocin [OXT]	neither balovaptan [an AVPR1A antagonist ([49])], nor OXT ([50]), improve core behavioral symptoms	–	–	–	–	–	–	–	–	–	–
